A selection: hits, their analogues and other compounds. The true share with any hit is near 4.4%.
MPTP inh: inhibitors of mitochondrial permeability transition pore; hit rate 1.4% among 360,000; inhibition, % at 10 µM; AID 602449; isolated mouse mitochondria, Ca2+ swelling absorbance, 30 min;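 active = inhibition of 50% or more, scaled per plate between neutral and stimulator controls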;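 also: 0% = DMSO wells given calcium and 100% = 1 mM EGTA wells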
SENP1 inh: blocks the human SENP1 SUMO protease catalytic domain | hit rate 0.21% among 360,000 | AID 624204 | recombinant SENP1 catalytic domain, CyPet-SUMO1-YPet FRET cleavage | Q9P0U3 | inhibition, % at 10 µM;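 active = inhibition at least 30% at 10 µM, raw YFP signal under a set limit, fluorescence ratio 0.5 to 1.5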;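 also: 0% = enzyme with DMSO and 100% = no enzyme wells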
Target sequence (Q9P0U3 419-644 limits assumed): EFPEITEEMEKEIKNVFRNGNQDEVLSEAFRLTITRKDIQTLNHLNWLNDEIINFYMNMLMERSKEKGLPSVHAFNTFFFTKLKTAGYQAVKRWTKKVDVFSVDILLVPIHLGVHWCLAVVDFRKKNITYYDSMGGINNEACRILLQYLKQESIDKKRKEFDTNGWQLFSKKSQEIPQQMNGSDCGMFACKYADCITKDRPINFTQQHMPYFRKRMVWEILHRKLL
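Compound: 10 µM single point, 0.5% DMSO; Test system: hSENP1 catalytic domain, recombinant; Timing: 50 min reaction at room temperature; Technique: FRET, CFP and YFP emission; Control set: no-enzyme wells low, DMSO-plus-enzyme wells high control.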
NR3A LBD binder: modulates the human NR3A ligand-binding domain; NR3A LBD differential scanning fluorimetry, Tm shift; 0% = protein alone, 100% = glycine-bound protein; Tm shift relative to glycine control, % at 25 µM; hit rate 2.5% among 340,000; AID 1259313;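 active = melting temperature shift of at least 10% of the positive control shift, at one fixed dose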
EBI2 antag: antagonists of human EBI2 receptor; P32249; hit rate 0.81% among 360,000; inhibition, % at 5 µM; EBI2 beta-arrestin recruitment, luminescence, 7a,25-OHC stimulated; in the data active = inhibition above about 38%;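 also: enzyme fragment complementation signal reports receptor beta-arrestin coupling in cells; 0% = agonist plus DMSO wells and 100% = wells without agonist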
Target sequence (P32249 whole entry, looked up, the tested form may be a part): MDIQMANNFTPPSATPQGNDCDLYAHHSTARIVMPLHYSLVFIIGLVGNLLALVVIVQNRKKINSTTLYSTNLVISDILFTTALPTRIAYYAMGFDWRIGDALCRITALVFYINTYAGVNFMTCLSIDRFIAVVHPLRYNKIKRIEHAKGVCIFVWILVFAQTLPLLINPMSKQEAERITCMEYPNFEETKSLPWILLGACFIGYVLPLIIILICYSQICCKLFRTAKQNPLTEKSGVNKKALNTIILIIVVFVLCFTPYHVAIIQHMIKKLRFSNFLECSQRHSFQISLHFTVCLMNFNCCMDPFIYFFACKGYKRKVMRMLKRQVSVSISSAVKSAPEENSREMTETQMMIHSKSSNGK
Starred values were filed as active, the others as inactive; . = no result given.

SMILES	MPTP inh	SENP1 inh	NR3A LBD binder	EBI2 antag
Cc1noc(C)c1S(=O)(=O)N1CCC(C(=O)NCCc2ccc(S(N)(=O)=O)cc2)CC1	-1	0	11*	-4
O=C(NCc1nnc(SCC(=O)N2CCCC2)o1)c1ccccc1	0	2	1	-8
O=C(COC(=O)/C=C/c1ccc(F)cc1)NC1CCS(=O)(=O)C1 (stereo unspecified)	-1	1	0	-7
Cc1cc(O)c2c(c1)C(=O)[C@@]13Oc4c5c(c(O)c6c(O)cc(C)cc46)C(=O)C[C@H](O)[C@H]5[C@@H]1[C@@H](O)CC(=O)C3=C2O	4	33*	-2	-17
CN1CCN(C2CN(Cc3cn(Cc4ccccc4)nn3)S(=O)(=O)C2)CC1 (stereo unspecified)	-2	-1	.	-5
CC(=O)c1ccc(N2CCN(S(=O)(=O)c3c(C(=O)N4CCCC4)c(C)n(C)c3C)CC2)cc1	-1	5	1	2
O=C(NC1=NCCS1)c1sc2cc(Cl)cc(Cl)c2c1Cl	0	-1	20*	-9
CCOC(=O)C1=C(COC(=O)/C=C/c2cc(Br)ccc2F)NC(=O)NC1C (stereo unspecified)	-3	2	0	-1
C=CCN(c1ccccc1)S(=O)(=O)c1cc2c(cc1C)N(C)CCO2	0	3	-1	1
O=S(=O)(Nc1nc2ccccc2nc1Nc1ccc2c(c1)OCCO2)c1cccs1	37	-29	13*	-1
O=C(O)C1(Nc2ccccc2Cl)CCCC1	-1	1	-4	-5
COc1ccc(NC(=O)C(NCC(C)C)c2ccccc2)cc1Cl (stereo unspecified)	-2	-1	-3	12
NC(=O)c1cc(-c2csc(-c3cccnc3)n2)ccc1O	-1	4	20*	18
CC(C)C(N)c1csc(Nc2ccc(C(=O)NCCCO)cn2)n1 (stereo unspecified)	0	-1	.	0
Cc1cc(Nc2ccccc2)nn1C(=O)c1ccc([N+](=O)[O-])cc1	3	0	40*	-7
Cc1cccc(-c2nnn3c2nc(NCCc2ccc(S(N)(=O)=O)cc2)c2ccccc23)c1	0	-58	33*	-2
O=C1CC(N(CCc2ccccc2)C(=S)Nc2ccccc2)C(=O)N1c1ccccc1 (stereo unspecified)	-24	2	17*	14
CCOc1ccc(NC(=O)Nc2ccc3nccnc3c2)cc1	-3	4	24*	9
CSc1cccc(NC(=O)Nc2nc3c(C)cccc3s2)c1	17	1	18*	19
Cc1ccc(NC(=O)c2ccc(NS(=O)(=O)/C=C/c3ccccc3)cc2)nc1	1	-1	18*	11
CC(=O)c1cccc(S(=O)(=O)N2CCC(C(=O)NC3CCCC3)CC2)c1	-1	2	0	0
Cc1ccc(-c2nn(-c3ccccc3)cc2/C=N/NS(=O)(=O)c2ccccc2)cc1	8	3	24*	1
COc1ccc(-c2c(C)nn3c(N4CCN(Cc5ccccc5)CC4)cc(C)nc23)cc1OC	-1	-1	-1	-7
CC(=O)Nc1ccc(NC(=O)c2cc(-c3ccc(C)cc3O)n[nH]2)cc1	1	1	30*	0
Oc1ccccc1/C=N/n1c2ccccc2c2ccccc21	6	2	19*	-12
SMILES	MPTP inh	SENP1 inh	NR3A LBD binder	EBI2 antag
CCCN1C(=O)c2ccccc2NC1c1ccc(O)c(OCC)c1 (stereo unspecified)	0	0	0	-6
Oc1ccc(C23CC4CC(CC(C4)C2)C3)cc1O	0	0	-16	10
Cc1ccc(NC(=S)N(Cc2cccc(Br)c2)CC2CCC(C(=O)O)CC2)cc1 (stereo unspecified)	0	1	13*	7
O=C(NCCCN1CCCC1)C1CCN(C(=O)c2cc3sccc3n2Cc2ccc(F)cc2)CC1	0	-2	11*	-13
COc1cccc(NC(=O)[C@H](CC(C)C)NC(=O)[C@@H]2Cc3ccccc3CN2)c1	0	1	-3	6
Cc1ccc(S(=O)(=O)N(CC(=O)N2CCC(C)CC2)Cc2ccccc2F)cc1	0	1	13*	10
O=C(CCC(=O)Nc1ccccc1Cl)NNC(=O)c1ccccc1[N+](=O)[O-]	0	-1	-1	-7
COc1cccc(C(=O)NCCS(=O)(=O)N2CC(C)CC(C)C2)c1 (stereo unspecified)	0	-1	1	1
Cc1cc(Cl)ccc1NC(=O)c1ccc2c(c1)CCN2S(C)(=O)=O	0	1	3	4
CC(C)CN(C(=O)CCC(=O)OC(C)C(=O)Nc1cccc(C#N)c1)c1c(N)n(CC(C)C)c(=O)[nH]c1=O (stereo unspecified)	1	-2	-1	-8
Cc1c(C(=O)NC(=S)NCC(C)C)oc2ccccc12	0	2	18*	10
C=C1c2cccc(O)c2C(O)=C2C(=O)[C@]3(O)C(O)=C(C(N)=O)C(=O)[C@@H](N(C)C)[C@@H]3[C@@H](O)[C@H]12	5	31*	-6	-5
COc1ccc(NC(=O)c2ccc(NCCCN3CCOCC3)c([N+](=O)[O-])c2)cc1	-2	3	14*	8
C#CCOCCOCCOCCNc1nc(N2CCN(C(=O)CCCCCCCCCCNC(=O)[C@H]([C@@H](C)CC)n3cc(CCCCN=C(N)N)nn3)CC2)nc(N2CCN(C(=O)CCCCCCCCCCNC(=O)[C@H](CO)n3cc(CCCCCN)nn3)CC2)n1	20	-3	17*	-1
CC(OC(=O)c1ccccc1CCc1ccccc1)C(N)=O (stereo unspecified)	0	-2	3	7
S=C(NCc1ccc2[nH]c3c(c2c1)CCCC3)Nc1ccccc1Cl	3	-24	11*	14
Cc1nn(-c2ccccc2)c(C)c1/C=N/NC(=O)CSc1nnc(SCc2ccccc2Cl)s1	3	1	11*	16
CCOC(=O)C1CCN(Cc2ccc(O)c3ncccc23)CC1	0	0	0	45*
CC(=O)N1CCOc2ccc(S(=O)(=O)NCC3CCC(C(=O)Nc4ccc(C)cn4)CC3)cc21 (stereo unspecified)	0	-1	0	3
CCOc1ccc(CCNC(=O)c2ccc(CS(=O)Cc3ccccc3Cl)o2)cc1 (stereo unspecified)	-1	-1	-2	-2
CC(C)(C)OC(=O)N1Cc2ccccc2C[C@H]1C(=O)NCC(=O)NC1CCCCC1	-1	0	0	2
O=C(NC(c1ccc(-c2ccccc2)cc1)c1cnccn1)C1CCN(CCN2C(=O)c3ccccc3C2=O)CC1 (stereo unspecified)	1	-4	.	-2
COc1ccc(Oc2nc3c(C)cccn3c(=O)c2/C=C(\C#N)C(N)=O)cc1	1	-105	6	24
COc1cc(/C=C2/C(=O)N(c3cccc(Br)c3)N=C2C)cc(OC)c1O	14	19	15*	28
CCN(CC)S(=O)(=O)c1ccc2oc(C(=O)N3CCc4ccccc4C3)c(C)c2c1	2	-1	-1	4
Cc1ccccc1/C=N/n1c(-c2ccccn2)n[nH]c1=S	-1	-1	11*	3
CNc1nc(SCC(=O)Nc2ccc(Cl)c(Cl)c2)nc(N2CCOCC2)n1	1	2	-4	-3
O=S1(=O)N=C(Nc2ccc(N3CCOCC3)cc2)c2ccccc21	-2	2	0	-2
O=C(CSc1nnc(-c2ccccc2)o1)NC1CCS(=O)(=O)C1 (stereo unspecified)	0	0	3	-16
CCN(CC)S(=O)(=O)c1cccc(C(=O)Nc2cc3oc4ccccc4c3cc2OC)c1	2	1	22*	7
